ChEMBL document CHEMBL2177001, “Design, synthesis, and structure-activity relationships of novel pyrazolo[5,1-b]thiazole derivatives as potent and orally active corticotropin-releasing factor 1 receptor antagonists” (J Med Chem, 2012)

Columns and labels:
[1] = tested on: Liver microsomes; test: Intrinsic clearance in human liver microsomes; type: ADME, Microsome
Method in brief: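 Metabolic depletion in pooled human liver microsomes (0.1 mg/mL protein), substrate 0.3 μmol/L, final DMSO 0.01%. Matrix: 100 mmol/L phosphate pH 7.4 with 0.1 mmol/L EDTA. Reaction started with an NADPH-generating system (β-NADP+, G6P, MgCl2, G6PDH) and run at 37 °C for 0 and 15 min. Quenched with acetonitrile/methanol plus internal standard; analysed by LC/MS/MS.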

[2] = Plasma clearance in Sprague-Dawley rat at 3 mg/kg, iv; type: ADME, organism-based; parameters: dose 3 mg/kg, route intravenous
Method in brief: (§1)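 Fasted male Sprague-Dawley rats, n = 3 per route. IV dose 3 mg/kg from a 3 mg/mL solution in 1% ethanol–0.1 mol/L HCl–glucose. PO dose 10 mg/kg from a 2 mg/mL solution in 5% ethanol–0.1 mol/L HCl–glucose. Jugular blood sampled at 0.083 (iv only), 0.25, 0.5, 1, 2, 4, 6 and 8 h. Plasma deproteinized with acetonitrile plus internal standard, quantified by LC/MS/MS. Mean ± SEM of three animals.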

[3] = AUC in Sprague-Dawley rat at 10 mg/kg, po; type: ADME, organism-based; parameters: dose 10 mg/kg, route oral; conditions: plasma; method in brief: as §1
[4] = Tmax in Sprague-Dawley rat at 10 mg/kg, po; type: ADME, organism-based; parameters: dose 10 mg/kg, route oral; conditions: in vivo; method in brief: as §1
[5] = AUC in Sprague-Dawley rat at 3 mg/kg, iv; type: ADME, organism-based; parameters: dose 3 mg/kg, route intravenous; conditions: plasma; method in brief: as §1
[6] = Volume of distribution at steady state in Sprague-Dawley rat at 3 mg/kg, iv; type: ADME, organism-based; parameters: dose 3 mg/kg, route intravenous; conditions: in vivo, read-out: Vdss; method in brief: as §1
[7] = Half life in Sprague-Dawley rat at 3 mg/kg, iv; type: ADME, organism-based; parameters: dose 3 mg/kg, route intravenous; conditions: in vivo; method in brief: as §1
[8] = Cmax in Sprague-Dawley rat at 10 mg/kg, po; type: ADME, organism-based; parameters: dose 10 mg/kg, route oral; conditions: in vivo; method in brief: as §1
[9] = Oral bioavailability in Sprague-Dawley rat at 10 mg/kg; type: ADME, organism-based; conditions: in vivo; method in brief: as §1

SMILES	intrinsic clearance [1] [µL/min/mg]	also measured
COCc1cc(OC)c(-c2csc3c(N(CC4CCOCC4)CC4CC4)c(OC)nn23)c(OC)c1	460	
COCc1cc(OC)c(-c2csc3c(N(CC4CC4)CC4(F)CCOCC4)c(OC)nn23)c(OC)c1	550	
COCc1cc(OC)c(-c2csc3c(N(CC4CC4)CC4CCCOC4)c(OC)nn23)c(OC)c1 (configuration not stated)	550	
COCc1cc(OC)c(-c2csc3c(N(CC4CC4)CC4CCCCO4)c(OC)nn23)c(OC)c1 (configuration not stated)	870	
COCc1cc(OC)c(-c2csc3c(N(CC4CC4)CC4CCOC4)c(OC)nn23)c(OC)c1 (configuration not stated)	530	
COCc1cc(OC)c(-c2csc3c(N(CC4CC4)CC4CCCO4)c(OC)nn23)c(OC)c1 (configuration not stated)	1020	
COCCN(CC1CC1)c1c(OC)nn2c(-c3c(OC)cc(COC)cc3OC)csc12	960	
COCc1cc(OC)c(-c2csc3c(N(CC4CC4)C4CCOCC4)c(OC)nn23)c(OC)c1	180	
CCN(c1c(OC)nn2c(-c3c(OC)cc(COC)cc3OC)csc12)C1CCOCC1	200	
CCCN(c1c(OC)nn2c(-c3c(OC)cc(COC)cc3OC)csc12)C1CCOCC1	220	
COCc1cc(OC)c(-c2csc3c(N(CCC4CC4)C4CCOCC4)c(OC)nn23)c(OC)c1	180	
CCCCN(c1c(OC)nn2c(-c3c(OC)cc(COC)cc3OC)csc12)C1CCOCC1	200	
COCc1cc(OC)c(-c2csc3c(N(C(C)C)C4CCOCC4)c(OC)nn23)c(OC)c1	670	
COCc1cc(OC)c(-c2csc3c(N(CC(C)C)C4CCOCC4)c(OC)nn23)c(OC)c1	360	
CCCN(c1c(OC)nn2c(-c3c(OC)cc(COCC)cc3OC)csc12)C1CCOCC1	340	
CCCN(c1c(OC)nn2c(-c3c(OC)cc(C#N)cc3OC)csc12)C1CCOCC1	150	
CCCN(c1c(OC)nn2c(-c3c(Cl)cc(COC)cc3OC)csc12)C1CCOCC1	370	
CCCCN(c1c(OC)nn2c(-c3c(OC)cc(COCC)cc3OC)csc12)C1CCOCC1	220	clearance [2]: 1.93 L/h/kg; AUC [3]: 1.24 µg·h/mL; Tmax [4]: 0.5 h; AUC [5]: 1.58 µg·h/mL; Vd [6]: 6.32 L/kg; half-life [7]: 5.2 h; Cmax [8]: 0.54 µg/mL; bioavailability [9]: 23%
CCCCN(c1c(OC)nn2c(-c3c(OC)cc(C#N)cc3OC)csc12)C1CCOCC1	150	
